Results gathered from unrelated publications.
Compare with care: the assays were run in different laboratories.
MAP2K6: Dual specificity mitogen-activated protein kinase kinase 6 (MAP2K6, Homo sapiens, UniProt P52564)

| SMILES | target | effect on | action | method | concentration | quantity | value |
| --- | --- | --- | --- | --- | --- | --- | --- |
| C[C@H](c1ccc(F)cc1)N(Cc1cccc(C(=O)O)c1)C(=O)c1cnc2ccccc2c1 | MAP2K6 | cell-free assay | – | competition with immobilised ligand | 1 µM | remaining binding | 100% |
| O=C(Nc1cnn(-c2csc(C(=O)NC3COC3)c2)c1)Nc1ccccc1Cl | MAP2K6 | enzyme activity | inhibitor | – | 5 µM | remaining activity | 96.4% |
| Cn1c2c(c3ccc(Cl)c(Cl)c31)C(C#N)C(C)(C)NC2=O (stereo not shown) | MAP2K6 | thermal stability | – | DSF | 10 µM | ΔTm | 0.2 °C |
| Cc1c[nH]c2nccc(Oc3c(F)cc(Nc4cc(Cl)nc(N)n4)cc3F)c12 | MAP2K6 | cell-free assay | – | competition with immobilised ligand | 0.1 µM | remaining binding | 99% |
| CNC(=O)c1cc(Oc2ccc(NC(=O)Nc3ccc(Cl)c(C(F)(F)F)c3)cc2)ccn1 | MAP2K6 | enzyme activity | inhibitor | – | 10 µM | inhibition | 99% |
| Cn1c(=O)n(-c2ccc(C(C)(C)C#N)cc2)c2c3cc(-c4cnc5ccccc5c4)ccc3ncc21 | MAP2K6 | enzyme activity | inhibitor | – | 10 µM | remaining activity | 93% |
| Cn1c2c(c3ccc(Cl)c(Cl)c31)C(C#N)C1(CCNCC1)NC2=O (racemic) | MAP2K6 | thermal stability | – | DSF | 10 µM | ΔTm | 0.3 °C |
| CN(C)CC#Cc1ccc(OCCCc2sc(N3CCc4cccc(C(=O)Nc5nc6ccccc6s5)c4C3)nc2C(=O)O)c(F)c1 | MAP2K6 | cell-free assay | – | competition with immobilised ligand | 1 µM | remaining binding | 100% |
| CCCS(=O)(=O)Nc1ccc(F)c(C(=O)c2c[nH]c3ncc(-c4ccc(Cl)cc4)cc23)c1F | MAP2K6 | enzyme activity | inhibitor | – | 1 µM | inhibition | < 10% |
| Cc1ccc(Nc2nccc(N(C)c3ccc4c(C)n(C)nc4c3)n2)cc1S(N)(=O)=O | MAP2K6 | enzyme activity | inhibitor | – | 0.3 µM | inhibition | -10% |
| Cc1cc(-n2nc(Cc3cc(F)cc(C(F)(F)F)c3)nc2C)ccc1C(N)=O | MAP2K6 | cell-free assay | – | competition with immobilised ligand | 1 µM | remaining binding | 83% |
| C[S+]([O-])c1ccc(-c2nc(-c3ccncc3)c(-c3ccc(F)cc3)[nH]2)cc1 (stereo not shown) | MAP2K6 | cell-free assay | – | – | 0.5 µM | remaining signal | 102% |
| Cn1c2c(c3ccc(Cl)c(Cl)c31)C(C#N)C1(CCOCC1)NC2=O (stereo not shown) | MAP2K6 | thermal stability | – | DSF | 10 µM | ΔTm | 0 °C |
| Cn1cc(Cl)c2c(Oc3c(F)cc(Nc4cc(Cl)nc(N)n4)cc3F)ccnc21 | MAP2K6 | cell-free assay | – | competition with immobilised ligand | 0.1 µM | remaining binding | 100% |
| CS(=O)(=O)CCNCc1ccc(-c2ccc3ncnc(Nc4ccc(OCc5cccc(F)c5)c(Cl)c4)c3c2)o1 | MAP2K6 | cell-free assay | – | – | 0.5 µM | remaining signal | 95.4% |
| CN(C)C(=O)Cn1cc(-c2nc(C3(c4ccc(-c5cnc(N)nc5)cc4)CC3)no2)cn1 | MAP2K6 | cell-free assay | – | competition with immobilised ligand | 1 µM | remaining binding | 100% |
| Cc1ccc(C(=O)Nc2ccc(CN3CCN(C)CC3)c(C(F)(F)F)c2)cc1C#Cc1cnc2cccnn12 | MAP2K6 | enzyme activity | inhibitor | – | 23.5 nM | remaining activity | 100% |

| SMILES | target | effect on | action | method | concentration | quantity | value |
| --- | --- | --- | --- | --- | --- | --- | --- |
| CC(C)(C)c1nc(-c2cccc(NS(=O)(=O)c3c(F)cccc3F)c2F)c(-c2ccnc(N)n2)s1 | Dual specificity mitogen-activated protein kinase kinase 6 (MAP2K6, Homo sapiens, UniProt P52564, S207D/T211D) | enzyme activity | inhibitor | radiometric | 1 µM | remaining activity | 96% |
| CC[C@H](CO)Nc1nc(NCc2ccccc2)c2ncn(C(C)C)c2n1 | MAP2K6 | cell-free assay | – | – | 0.5 µM | remaining signal | 98.2% |
| CN(C)C1CCN(CC#Cc2nn(C3CCCC3)c3nc(NCc4ccccc4)ncc23)C1 (stereo not shown) | MAP2K6 | enzyme activity | inhibitor | FRET | 1 µM | inhibition | 6% |
| O=C1NC(=O)c2cc(Nc3ccc(F)cc3)c(Nc3ccc(F)cc3)cc21 | MAP2K6 | cell-free assay | – | – | 0.5 µM | remaining signal | 110% |
| CNCc1ccc(-c2cc(-c3nc(-c4ccc(S(=O)(=O)C(C)C)cc4)cnc3N)on2)cc1 | MAP2K6 | enzyme activity | inhibitor | – | 2 µM | inhibition | 28% |
| CO[C@@H](C)c1c(Nc2ccc([C@H](N(C)C(=O)C3CCS(=O)(=O)CC3)C(F)(F)F)cc2)cnc2cc(Cl)nn12 | MAP2K6 | cell-free assay | – | competition with immobilised ligand | 1 µM | remaining binding | 91% |
| O=C1Nc2ccc(Cl)cc2C1=Cc1cc(Cl)c(O)c(Cl)c1 | MAP2K6 | cell-free assay | – | – | 0.5 µM | remaining signal | 96.4% |
| CC(C)(O)[C@H]1CC[C@H](Nc2ccc3ncc(-c4cccc(C(F)(F)F)c4)n3n2)CC1 | MAP2K6 | enzyme activity | inhibitor | – | 1 µM | remaining activity | 90.6% |
| Cn1c2c(c3ccc(Cl)c(Cl)c31)C(C#N)C1(CCCCC1)NC2=O (racemic) | MAP2K6 | thermal stability | – | DSF | 10 µM | ΔTm | 0.2 °C |
| CCCOc1ccc(OC)c(F)c1C(=O)c1ccc(C(=O)N[C@@H]2CNC[C@H]2NC(=O)c2ccc3[nH]ncc3c2)cc1 | MAP2K6 | enzyme activity | inhibitor | – | 10 µM | remaining activity | 103% |
| COc1cc2ncnc(Nc3ccc(Oc4ccccc4)cc3C)c2cc1OC | MAP2K6 | enzyme activity | inhibitor | – | 1 µM | inhibition | 3% |
| Cn1c2c(Cl)c(Cl)ccc2c2cc[nH]c(=O)c21 | MAP2K6 | thermal stability | – | DSF | 10 µM | ΔTm | 0.2 °C |
| Cc1nc(Cc2cccc(C(F)(F)F)c2)sc1-c1ccc(C(N)=O)nc1 | MAP2K6 | cell-free assay | – | competition with immobilised ligand | 1 µM | remaining binding | 69% |
| Cc1cc(NC(=O)c2cccc3cc(-c4cccc5[nH]nc(N)c45)ccc23)ccc1F | MAP2K6 | enzyme activity | inhibitor | – | 0.1 µM | activity vs control | 89% |
| COc1cc(Nc2cnc(C#N)c(O[C@H](C)CN(C)C)n2)ncc1-c1cnn(C)c1 | MAP2K6 | enzyme activity | inhibitor | radiometric | 10 µM | remaining activity | 91% |
| Oc1cccc(-c2nc(N3CCOCC3)c3oc4ncccc4c3n2)c1 | MAP2K6 | enzyme activity | inhibitor | – | 10 µM | remaining activity | 107% |
| COc1cc(/C=C/C(=O)CC(=O)/C=C/c2ccc(O)c(OC)c2)ccc1O | MAP2K6 | enzyme activity | inhibitor | – | 1 µM | activity vs control | 102% |
